# Laboratory results as given in ChEMBL document CHEMBL4145448, “Broad activity of diphenyleneiodonium analogues against Mycobacterium tuberculosis, malaria parasites and bacterial pathogens” (Eur J Med Chem, 2018).
# Assays:
# [1] = Selectivity index, ratio of CC50 for human HepG2 cells in presence of 1% FBS to MIC for Acinetobacter baumannii isolate 07AC-336; assay type: toxicity; conditions: read-out: Selectivity Index
# [2] = tested on: Mycobacterium tuberculosis; assay: Antimycobacterial activity against Mycobacterium tuberculosis H37Rv ATCC 25618 after 7 days by resazurin dye based assay; assay type: functional; conditions: H37Rv ATCC 25618, 168 h
# How it was run: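 H37Rv grown at 37 °C in 7H9 with 10% ADC, 0.5% glycerol and 0.02% tyloxapol. Compounds serially diluted in water, 0 to 10 µM, in triplicate. Culture adjusted to OD600 0.001 and incubated 7 days at 37 °C. Resazurin (0.05% w/v) added for 4-24 h and fluorescence read at 590 nm. MIC is the lowest concentration giving complete growth inhibition versus untreated. Rifampicin served as control.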
# [3] = tested on: Escherichia coli; assay: Antibacterial activity against Escherichia coli N4149 after 18 hrs by broth microdilution method; assay type: functional; conditions: N4149, 18 h
# How it was run: (§1)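 Broth microdilution per CLSI in cation-adjusted Mueller-Hinton broth. 100 µL inoculum (~10^6 cfu/mL in CaMHB) mixed with 100 µL CaMHB containing compound, 0 to 128 µM. Incubated 18 h at 37 °C. MIC taken as the lowest concentration with no visible growth. Polymyxin B served as positive control. Isolates were stored at -80 °C in tryptone soy broth with 20% glycerol.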
# [4] = tested on: Pseudomonas aeruginosa; assay: Antibacterial activity against Pseudomonas aeruginosa QLD PSA 1 after 18 hrs by broth microdilution method; assay type: functional; conditions: QLD PSA 1, 18 h; how it was run: as §1
# [5] = tested on: Klebsiella pneumoniae; assay: Antibacterial activity against Klebsiella pneumoniae isolate 1 after 18 hrs by broth microdilution method; assay type: functional; conditions: isolate 1, 18 h; how it was run: as §1
# [6] = Selectivity index, ratio of CC50 for human HepG2 cells in presence of 1% FBS to MIC for Pseudomonas aeruginosa QLD PSA 1; assay type: toxicity; conditions: read-out: Selectivity Index
# How it was run: (§2)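 Selectivity index is CC50 (1% FBS) divided by MIC. […] They then got compound at 300 to 0.14 µM (3-fold steps) for 24 h at 37 °C, 5% CO2. Resazurin (10 µM, 2 h) was read at ex/em 560/590 in duplicate wells. For MIC, CLSI broth microdilution was run in CaMHB with ~10^6 cfu/mL inoculum and 0–128 µM compound.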
# [7] = tested on: Pseudomonas aeruginosa; assay: Antibacterial activity against Pseudomonas aeruginosa isolate 18878B klon 1 after 18 hrs by broth microdilution method; assay type: functional; conditions: isolate 18878B klon 1, 18 h; how it was run: as §1
# [8] = Selectivity index, ratio of CC50 for human HepG2 cells in presence of 1% FBS to MIC for Pseudomonas aeruginosa isolate 19147nm; assay type: toxicity; conditions: read-out: Selectivity Index; how it was run: as §2
# [9] = Selectivity index, ratio of CC50 for human HepG2 cells in presence of 1% FBS to MIC for Mycobacterium tuberculosis H37Rv ATCC 25618; assay type: toxicity; conditions: read-out: Selectivity Index
# [10] = Selectivity index, ratio of CC50 for human HepG2 cells in presence of 1% FBS to MIC for vancomycin-resistant Staphylococcus aureus ATCC 700699; assay type: toxicity; conditions: read-out: Selectivity Index; how it was run: as §2
# [11] = Selectivity index, ratio of CC50 for human HepG2 cells in presence of 1% FBS to MIC for Escherichia coli N2381; assay type: toxicity; conditions: read-out: Selectivity Index
# [12] = Selectivity index, ratio of CC50 for human HepG2 cells in presence of 1% FBS to MIC for Klebsiella pneumoniae isolate 224-11-C; assay type: toxicity; conditions: read-out: Selectivity Index
# [13] = tested on: Klebsiella pneumoniae; assay: Antibacterial activity against Klebsiella pneumoniae isolate 248-33-D after 18 hrs by broth microdilution method; assay type: functional; how it was run: as §1
# [14] = Selectivity index, ratio of CC50 for human HepG2 cells in presence of 1% FBS to MIC for Acinetobacter baumannii ATCC 19606; assay type: toxicity; conditions: read-out: Selectivity Index
# [15] = Selectivity index, ratio of CC50 for human HepG2 cells in presence of 1% FBS to MIC for Klebsiella pneumoniae ATCC 13883; assay type: toxicity; conditions: read-out: Selectivity Index
# [16] = tested on: Staphylococcus aureus; assay: Antibacterial activity against methicillin-resistant Staphylococcus aureus ATCC 43300 after 18 hrs by broth microdilution method; assay type: functional; conditions: ATCC 43300, 18 h; how it was run: as §1
# [17] = Selectivity index, ratio of CC50 for human HepG2 cells in presence of 1% FBS to MIC for Acinetobacter baumannii ATCC 17978 col10; assay type: toxicity; conditions: read-out: Selectivity Index
# [18] = tested on: Acinetobacter baumannii; assay: Antibacterial activity against Acinetobacter baumannii ATCC 17978 col10 after 18 hrs by broth microdilution method; assay type: functional; conditions: ATCC 17978 col10, 18 h; how it was run: as §1
# [19] = tested on: Acinetobacter baumannii; assay: Antibacterial activity against Acinetobacter baumannii ATCC 17978 after 18 hrs by broth microdilution method; assay type: functional; conditions: ATCC 17978, 18 h; how it was run: as §1
# [20] = tested on: Acinetobacter baumannii; assay: Antibacterial activity against Acinetobacter baumannii isolate 07AC-336 after 18 hrs by broth microdilution method; assay type: functional; conditions: isolate 07AC-336, 18 h; how it was run: as §1
Structure (SMILES),selectivity ratio [1],MIC [2],MIC [3],MIC [4],MIC [5],selectivity ratio [6],MIC [7],selectivity ratio [8],selectivity ratio [9],selectivity ratio [10],selectivity ratio [11],selectivity ratio [12],MIC [13],selectivity ratio [14],selectivity ratio [15],MIC [16],selectivity ratio [17],MIC [18],MIC [19],MIC [20]
Cc1ccc2c(c1)-c1ccccc1[I+]2,2.2,0.57 µM,> 72 µM,36 µM,> 72 µM,1,9 µM,4.2,66,2.2,0.52,> 0.52,72 µM,2.2,0.52,9 µM,33,1.1 µM,9 µM,18 µM
Fc1ccc2c(c1)-c1ccccc1[I+]2,1.3,0.29 µM,36 µM,18 µM,36 µM,0.67,2.2 µM,11,41,1.3,0.67,0.33,18 µM,2.7,0.67,4.5 µM,2,0.56 µM,2.2 µM,9.1 µM
Cc1cccc2c1-c1ccccc1[I+]2,1.2,0.14 µM,> 72 µM,4.5 µM,72 µM,0.58,1.1 µM,4.6,19,0.07,0.14,> 0.04,> 72 µM,1.2,0.14,36 µM,4.6,0.57 µM,1.1 µM,2.2 µM
Fc1ccc2c(c1)[I+]c1ccccc1-2,0.66,0.29 µM,18 µM,8.9 µM,72 µM,0.66,1.1 µM,11,20,0.66,0.08,0.08,36 µM,2.6,0.16,2.2 µM,11,0.56 µM,1.1 µM,8.9 µM
COc1ccc2c(c1)-c1ccccc1[I+]2,0.29,1.1 µM,> 70 µM,70 µM,> 70 µM,0.29,35 µM,1.2,19,0.58,> 0.29,> 0.29,> 70 µM,0.58,0.29,18 µM,4.6,4.4 µM,18 µM,70 µM
N#Cc1ccc2c(c1)[I+]c1ccccc1-2,> 0.05,0.29 µM,71 µM,8.8 µM,> 71 µM,0.37,4.4 µM,1.5,12,0.37,0.05,> 0.05,> 71 µM,0.19,0.19,4.4 µM,1.5,2.2 µM,4.4 µM,> 71 µM
COc1cccc2c1-c1ccccc1[I+]2,0.55,4.4 µM,> 70 µM,> 70 µM,> 70 µM,> 0.55,70 µM,0.55,8.8,1.1,0.55,> 0.55,> 70 µM,1.1,> 0.55,35 µM,1.1,35 µM,35 µM,70 µM
Clc1ccc2c(c1)[I+]c1ccccc1-2,0.51,0.28 µM,8.7 µM,2.2 µM,17 µM,0.51,0.54 µM,2,3.9,0.51,0.13,0.06,17 µM,0.51,0.13,2.2 µM,< 4.1,< 0.27 µM,0.54 µM,2.2 µM
Clc1ccc2c(c1)-c1ccccc1[I+]2,1.9,0.54 µM,17 µM,8.7 µM,35 µM,1.9,2.2 µM,3.7,30,3.7,0.93,0.47,17 µM,3.7,1.9,2.2 µM,30,0.5 µM,2.2 µM,8.7 µM
